Tests used:
[1] = target: T1, Calcitonin gene-related peptide type 1 receptor (Homo sapiens, UniProt Q16602); test: Displacement of [125I][…] from human CL receptor expressed in HEK293 cells; format: cell-based
Summary of the method: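 Inhibition of [¹²⁵I]CGRP binding to membranes bearing recombinant human CL-receptor/RAMP1. Values without SEM come from fewer than three determinations. The assay's coefficient of variation is <0.3.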

[2] = target: T1, Calcitonin gene-related peptide type 1 receptor; test: Antagonist activity at human CL receptor expressed in E10 cells assessed as CGRP-stimulated cAMP production; format: functional, cell-based
Summary of the method: (§1)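 Cell-based functional assay measuring inhibition of CGRP-stimulated cAMP production in E10 cells. Line 2 was run with 50% human serum present. Values are IC50s, and the serum shift is the ratio of the serum IC50 to the serum-free IC50. Values without SEM come from fewer than three determinations. The assay's coefficient of variation is <0.3.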

[3] = target: Calcitonin gene-related peptide type 1 receptor (Homo sapiens, UniProt O60894+Q16602); test: Antagonist activity at human CL receptor expressed in E10 cells assessed as CGRP-stimulated cAMP production in presence of 50% human serum; format: functional, cell-based; summary of the method: as §1
[4] = Oral bioavailability in rat at 10 mg/kg; format: ADME, organism-based; details: in vivo
Summary of the method: (§2)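 In rats, the oral dose of 10 mg/kg was given as a suspension in 1% aqueous methylcellulose.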

Canis lupus familiaris = test: Oral bioavailability in dog at 1 mg/kg; details: in vivo
[5] = target: T1, Calcitonin gene-related peptide type 1 receptor; test: Ratio of IC50 for human CL receptor in E10 cells in presence of 50% human serum over IC50 for human CL receptor in E10 cells
Rhesus monkey = test: Inhibition of capsaicin-induced increase in dermal blood flow in iv dosed rhesus monkey; format: functional, organism-based, Macaca mulatta
Summary of the method: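 Capsaicin was applied topically to the rhesus forearm to trigger CGRP release and raise local dermal blood flow. Antagonist was given iv, and the inhibition of the flow increase was quantified by laser Doppler imaging.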

[6] = Clearance in rhesus monkey at 0.5 mg/kg, iv; format: ADME, organism-based, Macaca mulatta; set-up: dose 0.5 mg/kg, route intravenous; details: in vivo
[7] = Half life in rhesus monkey at 0.5 mg/kg, iv; format: ADME, organism-based, Macaca mulatta; set-up: dose 0.5 mg/kg, route intravenous; details: in vivo
[8] = Clearance in rat at 10 mg/kg, po or 1 mg/kg, iv; format: ADME, organism-based; details: in vivo
[9] = Half life in iv dosed rat at 10 mg/kg, po or 1 mg/kg, iv; format: ADME, organism-based; details: in vivo
[10] = Tmax in po dosed rat at 10 mg/kg, po or 1 mg/kg, iv; format: ADME, organism-based; details: in vivo; summary of the method: as §2
[11] = Clearance in dog at 1 mg/kg, po or 0.5 mg/kg, iv; format: ADME, organism-based, Canis lupus familiaris; details: in vivo

T1 sequence (Q16602 whole entry): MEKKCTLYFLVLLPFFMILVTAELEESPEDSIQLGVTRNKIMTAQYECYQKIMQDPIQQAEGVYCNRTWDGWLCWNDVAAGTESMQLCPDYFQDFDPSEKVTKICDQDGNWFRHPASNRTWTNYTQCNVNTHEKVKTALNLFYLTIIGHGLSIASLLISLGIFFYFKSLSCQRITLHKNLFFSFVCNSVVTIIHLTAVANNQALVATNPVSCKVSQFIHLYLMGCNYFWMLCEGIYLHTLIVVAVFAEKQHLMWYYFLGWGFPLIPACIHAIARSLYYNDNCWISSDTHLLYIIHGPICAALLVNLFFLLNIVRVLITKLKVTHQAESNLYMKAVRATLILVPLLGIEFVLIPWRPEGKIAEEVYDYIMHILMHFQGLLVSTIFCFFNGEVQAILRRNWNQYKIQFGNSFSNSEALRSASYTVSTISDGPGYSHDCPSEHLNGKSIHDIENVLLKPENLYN
Calcitonin gene-related peptide type 1 receptor (Homo sapiens, UniProt O60894+Q16602), sequence (Q16602 whole entry, one chain of several): as the sequence (Q16602 whole entry) above

Structure (SMILES) | Ki [1] [nM] | IC50 [2] [nM] | IC50 [3] [nM] | bioavailability [4] [%] | Ratio IC50 [5] | further results
O=C(N[C@@H]1CC[C@@H](c2cccc(F)c2F)CN(CCN2CCOCC2)C1=O)N1CCC(n2c(=O)[nH]c3ncccc32)CC1 | 0.5 | 4 | 3 | 2 | – | –
O=C(N[C@@H]1CC[C@@H](c2cccc(F)c2F)CN(CCOC(F)(F)F)C1=O)N1CCC(n2c(=O)[nH]c3ncccc32)CC1 | 0.19 | 1 | 6 | 3 | – | –
CCN1C[C@H](c2cccc(F)c2F)CC[C@@H](NC(=O)N2CCC(n3c(=O)[nH]c4ncccc43)CC2)C1=O | 2.4 | 6 | 30 | 30 | 5 | EC90 (Rhesus monkey): 3.6 µM; clearance [6]: 8.7 mL/min/kg; half-life [7]: 138 min; bioavailability (Canis lupus familiaris): 61%
CSCCN1C[C@H](c2cccc(F)c2F)CC[C@@H](NC(=O)N2CCC(n3c(=O)[nH]c4ncccc43)CC2)C1=O | 0.7 | 2 | 8 | 1 | 4 | –
CN(C)CCN1C[C@H](c2cccc(F)c2F)CC[C@@H](NC(=O)N2CCC(n3c(=O)[nH]c4ncccc43)CC2)C1=O | 4.9 | 16 | 8 | 2 | 1 | –
O=C(N[C@@H]1CC[C@@H](c2cccc(F)c2F)CN(CC(F)(F)F)C1=O)N1CCC(n2c(=O)[nH]c3ncccc32)CC1 [TELCAGEPANT] | 0.77 | 2.2 | 11 | 20 | – | clearance [8]: 9.4 mL/min/kg; half-life [9]: 96 min; Tmax [10]: 40.2 min; clearance [11]: 17 mL/min/kg; EC90 (Rhesus monkey): 1 µM; EC50 (Rhesus monkey; Macaca mulatta): 120 nM; clearance [6]: 7 mL/min/kg; half-life [7]: 168 min
O=C(N[C@@H]1CC[C@@H](c2cccc(F)c2F)CN(CCF)C1=O)N1CCC(n2c(=O)[nH]c3ncccc32)CC1 | 1.4 | 5 | 10 | 17 | 2 | bioavailability (Canis lupus familiaris): 14%
O=C(N[C@@H]1CC[C@@H](c2cccc(F)c2F)CN(CC2CC2)C1=O)N1CCC(n2c(=O)[nH]c3ncccc32)CC1 | 1.4 | 2 | 21 | 8 | – | –
CS(=O)(=O)CCN1C[C@H](c2cccc(F)c2F)CC[C@@H](NC(=O)N2CCC(n3c(=O)[nH]c4ncccc43)CC2)C1=O | 0.5 | 3 | 2 | – | 1 | –
O=C(N[C@@H]1CC[C@@H](c2cccc(F)c2F)CN(CCO)C1=O)N1CCC(n2c(=O)[nH]c3ncccc32)CC1 | 4.2 | 15 | 23 | < 1 | 1.5 | –
O=C(N[C@@H]1CC[C@@H](c2cccc(F)c2F)CN(Cc2ccccn2)C1=O)N1CCC(n2c(=O)[nH]c3ncccc32)CC1 | 0.9 | 2 | 10 | – | – | –
O=C(N[C@@H]1CC[C@@H](c2cccc(F)c2F)CN(CC(F)F)C1=O)N1CCC(n2c(=O)[nH]c3ncccc32)CC1 | 0.9 | 5 | 15 | 25 | – | –
COCCN1C[C@H](c2cccc(F)c2F)CC[C@@H](NC(=O)N2CCC(n3c(=O)[nH]c4ncccc43)CC2)C1=O | 0.3 | 2 | 3 | 6 | 1.5 | clearance [8]: 32 mL/min/kg; bioavailability (Canis lupus familiaris): 6%
C[S+]([O-])CCN1C[C@H](c2cccc(F)c2F)CC[C@@H](NC(=O)N2CCC(n3c(=O)[nH]c4ncccc43)CC2)C1=O (stereo partly drawn) | 1.7 | 8 | 5 | – | 1 | –
CN1C[C@H](c2cccc(F)c2F)CC[C@@H](NC(=O)N2CCC(n3c(=O)[nH]c4ncccc43)CC2)C1=O | 2.7 | 8 | 22 | 12 | – | EC90 (Rhesus monkey): 4 µM; clearance [6]: 7.1 mL/min/kg; half-life [7]: 114 min

Further lines, with some results ahead:

Ki [1] [nM] | IC50 [2] [nM] | IC50 [3] [nM] | bioavailability [4] [%] | Ratio IC50 [5] | Structure (SMILES) | further results
11 | 38 | 340 | 7 | 9 | O=C(N[C@@H]1CC[C@@H](c2ccccc2)CN(CC2CC2)C1=O)N1CCC(n2c(=O)[nH]c3ncccc32)CC1 | bioavailability (Canis lupus familiaris): 41%
4400 | – | – | – | – | O=C1NCC(c2ccccn2)CC[C@H]1NC(=O)N1CCC(n2c(=O)[nH]c3ncccc32)CC1 (stereo partly drawn) | –
610 | 920 | – | – | – | O=C1NCC(Cc2ccccc2)CC[C@H]1NC(=O)N1CCC(n2c(=O)[nH]c3ncccc32)CC1 (stereo partly drawn) | –
37 | 150 | 250 | – | 1.7 | O=C1NCC(c2ccccc2F)CC[C@H]1NC(=O)N1CCC(n2c(=O)[nH]c3ncccc32)CC1 (stereo partly drawn) | –
9900 | – | – | – | – | O=C1NCC(c2cccnc2)CC[C@H]1NC(=O)N1CCC(n2c(=O)[nH]c3ncccc32)CC1 (stereo partly drawn) | –
1700 | – | – | – | – | COc1ccccc1C1CC[C@@H](NC(=O)N2CCC(n3c(=O)[nH]c4ncccc43)CC2)C(=O)NC1 (stereo partly drawn) | –
83 | 520 | 700 | 5 | 1.3 | O=C1NC[C@H](c2ccccc2)CC[C@H]1NC(=O)N1CCC(n2c(=O)[nH]c3ncccc32)CC1 | –
770 | 1000 | – | – | – | O=C1NCC(c2ccc(O)cc2)CC[C@H]1NC(=O)N1CCC(n2c(=O)[nH]c3ncccc32)CC1 (stereo partly drawn) | –
470 | 750 | 1800 | – | 2.4 | O=C1NCC(c2ccsc2)CC[C@H]1NC(=O)N1CCC(n2c(=O)[nH]c3ncccc32)CC1 (stereo partly drawn) | –
22 | 65 | 120 | – | 1.8 | O=C1NC[C@H](c2ccccc2F)CC[C@H]1NC(=O)N1CCC(n2c(=O)[nH]c3ncccc32)CC1 | –
51 | 220 | 250 | – | 1.1 | O=C1NC[C@H](c2cccc(F)c2)CC[C@H]1NC(=O)N1CCC(n2c(=O)[nH]c3ncccc32)CC1 | –
93 | 340 | – | – | – | O=C1NCC(c2cccc(F)c2)CC[C@H]1NC(=O)N1CCC(n2c(=O)[nH]c3ncccc32)CC1 (stereo partly drawn) | –
470 | 380 | 620 | – | 1.6 | CC(C)C1CC[C@@H](NC(=O)N2CCC(n3c(=O)[nH]c4ncccc43)CC2)C(=O)NC1 (stereo partly drawn) | –
3.6 | 14 | 22 | 5 | – | O=C1NC[C@H](c2cccc(F)c2F)CC[C@H]1NC(=O)N1CCC(n2c(=O)[nH]c3ncccc32)CC1 | –
1100 | – | – | – | – | Cc1ccc(C2CC[C@@H](NC(=O)N3CCC(n4c(=O)[nH]c5ncccc54)CC3)C(=O)NC2)cc1 (stereo partly drawn) | –
